Measured values reported in ChEMBL document CHEMBL4665798, “Novel Human Urate Transporter 1 Inhibitors as Hypouricemic Drug Candidates with Favorable Druggability” (J Med Chem, 2020).

The compounds below were run on Mus musculus (assay: Hypouricemic activity in Kunming mouse model of xanthine/potassium oxonate-induced acute hyperuricemia assessed as decrease in serum uric acid level at 2 mg/kg administered 3 hrs prior to xanthine/potassium oxonate and measured after 6 hrs relative to control). Conditions: time 9 hrs.
Assay type: functional
Design: scale not given: the % may be the effect or the level left
How it was run: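 Male Kunming mice, hyperuricemia induced by intragastric xanthine plus subcutaneous potassium oxonate (0.2 mL each). […] Groups: normal vehicle, untreated model, active control, test. Serum uric acid measured. Decrease ratio = (model SUA − compound SUA)/(model SUA − vehicle SUA).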

Q: For `CCOC(=O)CCCSc1nc2cnccc2n1-c1ccc(C2CC2)c2ccccc12`, which Activity is on record?
A: 47.37%

Q: Which Activity does the source give for `Cc1ccc(S(=O)(=O)NC(=O)CSc2nnc(Br)n2-c2ccc(C3CC3)c3ccccc23)cc1` here?
A: 79.41%

Q: How did the Activity turn out when `CCOC(=O)C(C)(C)Sc1nc2cccnc2n1-c1ccc(C2CC2)c2ccccc12` was run?
A: 2.61%

Q: `COC(=O)C(C)Sc1nc2cnccc2n1-c1ccc(C#N)c2ccccc12` (stereo not given) was tested. Which Activity did it give?
A: 17.9%

Q: For `CCOC(=O)CCCSc1nc2cccnc2n1-c1c(C)cc(C)cc1C`, which Activity is on record?
A: 11.19%

Q: For `N#Cc1ccc(-n2c(SC3(C(=O)O)CCC3)nc3ncccc32)c2ccccc12`, which Activity is on record?
A: 60.74%

Q: `CCOC(=O)C1(Sc2nc3cnccc3n2-c2ccc(C#N)c3ccccc23)CCC1` was tested. Which Activity did it give?
A: 14.44%

Q: How did the Activity turn out when `N#Cc1ccc(-n2c(SCCCC(=O)O)nc3cnccc32)c2ccccc12` was run?
A: 11.19%

Q: Which Activity does the source give for `CC(C)(C)c1ccc(S(=O)(=O)NC(=O)CSc2nnc(Br)n2-c2ccc(C3CC3)c3ccccc23)cc1` here?
A: 15.1%

Q: `O=C(O)CSc1nc2cccnc2n1-c1cccc2ccccc12` was tested. Which Activity did it give?
A: 2.25%

Q: `CCOC(=O)C(C)(C)Sc1nc2ncccc2n1-c1ccc(C2CC2)c2ccccc12` was tested. Which Activity did it give?
A: 45.58%

Q: With `CC(Sc1nc2cnccc2n1-c1ccc(C#N)c2ccccc12)C(=O)O` (stereo not given) as the compound, how does the Activity read?
A: 27.84%

Q: Which Activity does the source give for `O=C(O)CCCSc1nc2ncccc2n1-c1ccc(C2CC2)c2ccccc12` here?
A: 35.39%

Q: With `Cc1cc(C)c(-n2c(SC(C)C(=O)O)nc3cccnc32)c(C)c1` (stereo not given) as the compound, how does the Activity read?
A: 37.04%

Q: `CCOC(=O)CCCSc1nc2cccnc2n1-c1cccc2ccccc12` was tested. Which Activity did it give?
A: 37.38%

Q: How did the Activity turn out when `CCOC(=O)C(C)(C)Sc1nc2cccnc2n1-c1c(C)cc(C)cc1C` was run?
A: 41.56%

Q: `N#Cc1ccc(-n2c(SCC(=O)O)nc3ncccc32)c2ccccc12` was tested. Which Activity did it give?
A: 51.91%

Q: With `CCOC(=O)C(C)(C)Sc1nc2cnccc2n1-c1ccc(C2CC2)c2ccccc12` as the compound, how does the Activity read?
A: 68.65%

Q: How did the Activity turn out when `N#Cc1ccc(-n2c(SC3(C(=O)O)CCC3)nc3cnccc32)c2ccccc12` was run?
A: 27.36%

Q: With `O=C(CSc1nnc(Br)n1-c1ccc(C2CC2)c2ccccc12)NS(=O)(=O)c1ccc(Cl)s1` as the compound, how does the Activity read?
A: 53.44%

Q: For `O=C(CSc1nnc(Br)n1-c1ccc(C2CC2)c2ccccc12)NS(=O)(=O)c1ccc(Cl)cc1`, which Activity is on record?
A: 76.46%

Q: How did the Activity turn out when `CCOC(=O)C(C)Sc1nc2cnccc2n1-c1ccc(C2CC2)c2ccccc12` (stereo not given) was run?
A: 49.46%

Q: Which Activity does the source give for `CC(C)(Sc1nc2cccnc2n1-c1ccc(C2CC2)c2ccccc12)C(=O)O` here?
A: -0.83%

Q: For `O=C(O)CCCSc1nc2cccnc2n1-c1cccc2ccccc12`, which Activity is on record?
A: 1.4%

Q: How did the Activity turn out when `COC(=O)CCCSc1nc2ncccc2n1-c1ccc(C#N)c2ccccc12` was run?
A: 7.17%

Q: For `CCOC(=O)C(C)(C)Sc1nc2cccnc2n1-c1cccc2ccccc12`, which Activity is on record?
A: 8.54%

Q: `CC(C)(Sc1nc2ncccc2n1-c1ccc(C#N)c2ccccc12)C(=O)O` was tested. Which Activity did it give?
A: 3.67%

Q: How did the Activity turn out when `COC(=O)C(C)(C)Sc1nc2cnccc2n1-c1ccc(C#N)c2ccccc12` was run?
A: 9.09%

Q: How did the Activity turn out when `CCOC(=O)C(C)Sc1nc2cccnc2n1-c1ccc(C2CC2)c2ccccc12` (stereo not given) was run?
A: 40.34%

Q: Which Activity does the source give for `Cc1cc(C)c(-n2c(SCC(=O)O)nc3cccnc32)c(C)c1` here?
A: 18.26%

Q: For `CC(C)(Sc1nc2ncccc2n1-c1ccc(C2CC2)c2ccccc12)C(=O)O`, which Activity is on record?
A: 11.47%

Q: With `CCS(=O)(=O)NC(=O)CSc1nnc(Br)n1-c1ccc(C2CC2)c2ccccc12` as the compound, how does the Activity read?
A: 11.04%

Q: `Cc1cc(C)c(-n2c(SC(C)(C)C(=O)O)nc3cccnc32)c(C)c1` was tested. Which Activity did it give?
A: -4.96%

Q: With `CCOC(=O)CSc1nc2cnccc2n1-c1ccc(C2CC2)c2ccccc12` as the compound, how does the Activity read?
A: 40.79%

Q: `COC(=O)CCCSc1nc2cnccc2n1-c1ccc(C#N)c2ccccc12` was tested. Which Activity did it give?
A: 8.96%

Q: How did the Activity turn out when `O=C(CSc1nnc(Br)n1-c1ccc(C2CC2)c2ccccc12)NS(=O)(=O)c1cccs1` was run?
A: 63.94%

Q: How did the Activity turn out when `O=C(CSc1nnc(Br)n1-c1ccc(C2CC2)c2ccccc12)NS(=O)(=O)c1ccc([N+](=O)[O-])cc1` was run?
A: 66.71%

Q: `N#Cc1ccc(-n2c(SCCC(=O)O)nc3ncccc32)c2ccccc12` was tested. Which Activity did it give?
A: 71.62%

Q: With `N#Cc1ccc(-n2c(SCC(=O)O)nc3cnccc32)c2ccccc12` as the compound, how does the Activity read?
A: 59.22%

Q: For `CCOC(=O)CCCSc1nc2ncccc2n1-c1ccc(C2CC2)c2ccccc12`, which Activity is on record?
A: 33.6%

Q: How did the Activity turn out when `O=C(O)C1(Sc2nc3cnccc3n2-c2ccc(C3CC3)c3ccccc23)CCC1` was run?
A: 72.99%

Q: Which Activity does the source give for `CC(C)S(=O)(=O)NC(=O)CSc1nnc(Br)n1-c1ccc(C2CC2)c2ccccc12` here?
A: 11.99%

Q: How did the Activity turn out when `CCOC(=O)C(C)(C)Sc1nc2ncccc2n1-c1ccc(C#N)c2ccccc12` was run?
A: 12.71%

Q: `CCOC(=O)CSc1nc2cccnc2n1-c1ccc(C2CC2)c2ccccc12` was tested. Which Activity did it give?
A: 41.96%

Q: Which Activity does the source give for `CC(Sc1nc2cccnc2n1-c1cccc2ccccc12)C(=O)O` (stereo not given) here?
A: -1.78%

Q: With `CC(C)(Sc1nc2cnccc2n1-c1ccc(C2CC2)c2ccccc12)C(=O)O` as the compound, how does the Activity read?
A: 37.89%

Q: `CS(=O)(=O)NC(=O)CSc1nnc(Br)n1-c1ccc(C2CC2)c2ccccc12` was tested. Which Activity did it give?
A: 81.53%

Q: `O=C(O)CSc1nc2cccnc2n1-c1ccc(C2CC2)c2ccccc12` was tested. Which Activity did it give?
A: 43.69%

Q: For `CCOC(=O)C1(Sc2nc3cnccc3n2-c2ccc(C3CC3)c3ccccc23)CCC1`, which Activity is on record?
A: 41.35%

Q: Which Activity does the source give for `O=C(O)CCCSc1nc2cnccc2n1-c1ccc(C2CC2)c2ccccc12` here?
A: 56.26%

Q: How did the Activity turn out when `COC(=O)CSc1nc2cnccc2n1-c1ccc(C#N)c2ccccc12` was run?
A: 14.54%

Q: Which Activity does the source give for `N#Cc1ccc(-n2c(SCCCC(=O)O)nc3ncccc32)c2ccccc12` here?
A: 20.3%

Q: Which Activity does the source give for `COC(=O)C(C)Sc1nc2ncccc2n1-c1ccc(C#N)c2ccccc12` (stereo not given) here?
A: 13%

Q: With `O=C(O)CSc1nc2cnccc2n1-c1ccc(C2CC2)c2ccccc12` as the compound, how does the Activity read?
A: 42.17%

Q: With `O=C(CSc1nnc(Br)n1-c1ccc(C2CC2)c2ccccc12)NS(=O)(=O)c1ccc(F)cc1` as the compound, how does the Activity read?
A: 75.17%

Q: `O=C(O)CCCSc1nc2cccnc2n1-c1ccc(C2CC2)c2ccccc12` was tested. Which Activity did it give?
A: 1.07%

Q: `CC(C)(Sc1nc2cccnc2n1-c1cccc2ccccc12)C(=O)O` was tested. Which Activity did it give?
A: 0.32%

Q: Which Activity does the source give for `COC(=O)CSc1nc2ncccc2n1-c1ccc(C#N)c2ccccc12` here?
A: 9.51%

Q: `CCOC(=O)C1(Sc2nc3ncccc3n2-c2ccc(C3CC3)c3ccccc23)CCC1` was tested. Which Activity did it give?
A: 47.9%

Q: `N#Cc1ccc(-n2c(SCCC(=O)O)nc3cnccc32)c2ccccc12` was tested. Which Activity did it give?
A: 51.13%

Q: `CCc1oc2ccccc2c1C(=O)c1cc(Br)c(O)c(Br)c1` [BENZBROMARONE] was tested. Which Activity did it give?
A: 36%

Q: How did the Activity turn out when `CCOC(=O)CSc1nc2cccnc2n1-c1c(C)cc(C)cc1C` was run?
A: -2.2%

Q: Which Activity does the source give for `O=C(CSc1nnc(Br)n1-c1ccc(C2CC2)c2ccccc12)NS(=O)(=O)c1ccccc1` here?
A: 64.65%

Q: How did the Activity turn out when `CCOC(=O)CSc1nc2ncccc2n1-c1ccc(C2CC2)c2ccccc12` was run?
A: 33.56%

Q: Which Activity does the source give for `CCOC(=O)CCCSc1nc2cccnc2n1-c1ccc(C2CC2)c2ccccc12` here?
A: 23.73%

Same assay, conditions: time 9 hrs, 2 mg/kg

Q: With `C[C@@H](Sc1nc2ncccc2n1-c1ccc(C2CC2)c2ccccc12)C(=O)O` (stereo in doubt; 44d) as the compound, how does the Activity read?
A: 98.04%

Q: With `C[C@@H](Sc1nc2ncccc2n1-c1ccc(C2CC2)c2ccccc12)C(=O)O` (stereo in doubt; 44b) as the compound, how does the Activity read?
A: 40.58%

Q: With `C[C@@H](Sc1nc2cnccc2n1-c1ccc(C2CC2)c2ccccc12)C(=O)O` (stereo in doubt; 54d) as the compound, how does the Activity read?
A: 57.89%

Q: For `C[C@H](Sc1nc2cnccc2n1-c1ccc(C2CC2)c2ccccc12)C(=O)O` (stereo in doubt; 54a), which Activity is on record?
A: 58.08%

Q: How did the Activity turn out when `C[C@H](Sc1nc2ncccc2n1-c1ccc(C2CC2)c2ccccc12)C(=O)O` (stereo in doubt; 44c) was run?
A: 31.02%
